PMC12040637 (Iranian Biomedical Journal, 2024)
In brackets after ≈: the same amount, converted by molar mass. Several values for one entry are separate records, joined by “and”; a condition that tells them apart may be missing. Equal entries are not always repeated.

What was measured:
[1] = tested on: Hep G2 cells; assay: MTT cytotoxic assay; assay type: cell-based; conditions: for IC50: Homo sapiens, HepG2, 24 h, read-out: Hep G2 cells IC50
Outline: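 Hep G2 cells (Pasteur Institute of Iran) seeded at 10,000 cells/well and grown 24 h at 37 °C, 5% CO2. Extract and fractions were tested at 12.5–200 μg/mL for 24 h. MTT was then added for 4 h at 37 °C, and formazan was dissolved in DMSO and read at 570 nm. IC50 came from plots of growth inhibition against concentration; mean ± SD of triplicates.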

[2] = FRAP assay; assay type: biochemical; conditions: absorbance 593 nm; mean ± SD of triplicate
Outline: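 FRAP reagent: 300 mM acetate buffer pH 3.6, 10 mM TPTZ in 40 mM HCl and 20 mM FeCl3·6H2O at 10:1:1, held dark at 37 °C for 10 min. 20 µL sample (6.25–3200 μg/mL solutions) was added to 180 µL pre-warmed reagent; controls held MeOH. Absorbance was read at 593 nm, and the FRAP value was calculated against the control; triplicate analysis.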

[3] = tested on: protease; assay: Determination of protease inhibition; assay type: biochemical; conditions: casein 1%, 25 °C, 10 minutes
Outline: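 Samples prepared at 1–300 µg/mL; 50 µL was combined with 200 µL of 50 mM phosphate buffer, then protease and 1% casein substrate were added. The mixture was incubated at 25 °C for 10 min and stopped with 10% trichloroacetic acid. After 21 min it was centrifuged at 895 ×g for 5 min, and supernatant absorbance was read at 280 nm. IC50 as mean ± SD of three replicates.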

[4] = DPPH radical scavenging activity assay; assay type: biochemical; conditions: 30 min at 37 °C, absorbance 517 nm; mean ± SD of triplicate
Outline: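 20 µL of sample (6.25–3200 μg/mL solutions) mixed with 200 µL methanolic DPPH and kept dark at 37 °C for 30 min; absorbance read at 517 nm. Blanks held sample plus MeOH; controls held MeOH plus DPPH. Percent inhibition was calculated from control and blank absorbances. Quercetin was the standard; triplicate runs.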

[5] = NO radical scavenging; assay type: biochemical; conditions: for NO scavenging ability percentage: 200 μg/mL, mean ± SD of triplicate
Outline: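 Sodium nitroprusside (50 µL, 10 mmol) and 50 µL MeOH were added to 50 µL sample and incubated at 25 °C for 150 min. Then 100 µL Griess reagent was added for 5 min at room temperature, and absorbance was read at 542 nm. Blanks held sample, nitroprusside and MeOH without Griess reagent. Inhibition ratio was calculated from sample, blank and control absorbances; triplicate.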

[6] = ABTS radical cation scavenging assay; assay type: biochemical; conditions: absorbance 734 nm after 15 minutes; mean ± SD of triplicate
Outline: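 ABTS radical cation made by mixing aqueous ABTS diammonium salt with ammonium persulfate, then kept dark at room temperature for 16 h. It was diluted with ethanol to A734 0.70 ± 0.05. 200 µL radical solution was added to 20 µL of samples at a range of concentrations, and A734 was read after 15 min. IC50 reported as mean ± SD of three replicates.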

[7] = tested on: Hep G2 cells; assay: CAA assay; assay type: cell-based; conditions: Homo sapiens, HepG2, read-out: CAA IC50
Outline: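 Hep G2 cells seeded at 6 × 10^4 cells/well overnight, then washed three times with PBS. Cells were incubated at 37 °C in treatment medium containing extract at various concentrations plus 25 µM DCFH-DA, then washed with PBS. AAPH was added, and fluorescence (ex 485/em 538 nm) was read every 5 min for 1 h at 37 °C. IC50 is the concentration scavenging 50% of AAPH radicals; quercetin was the standard; triplicates.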

[8] = ORAC assay; assay type: biochemical; conditions: Trolox equivalents
Outline: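 Blank, Trolox standard or sample (20 µL) in 75 mM potassium phosphate buffer was plated in triplicate with 200 µL of 0.96 µM fluorescein and held at 37 °C for 20 min. AAPH was then added, and fluorescence decay (ex 485/em 538 nm) was recorded every 4.5 min for 2.5 h. Values were expressed as Trolox equivalents.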

Row | SMILES | FRAP IC50 [2] [µg/mL] | Protease inhibition IC50 [3] [µg/mL] | DPPH IC50 [4] [µg/mL] | ABTS IC50 [6] [µg/mL] | IC50 [7] [µg/mL] | Hep G2 cells IC50 ([1]; MTT, 24 h treatment, mean ± SD) [µg/mL] | IC50 [1] [µg/mL] | cytotoxic effect on the Hep G2 cell line (in words) ([1]; MTT) | NO scavenging ability percentage [5] | NO scavenging ability percentage ([5]; listed as oleanolic acid) [%] | ORAC TE [8] [TE] | NO scavenging [5] [µg/mL] | ORAC TE ([8]; listed as rosmarinic acid) [TE] | NO scavenging ability percentage ([5]; listed as ursolic acid) [%]
1 | N.N.[Cl][Pt][Cl] [Cisplatin, reference compound] |  |  |  |  |  | 12.65 ± 0.78 |  |  |  |  |  |  |  | 
2 | O=c1c(O)c(-c2ccc(O)c(O)c2)oc2cc(O)cc(O)c12 [Quercetin, quercetin, reference compound] | 18.53 ± 0.12 |  | 26.51 ± 0.06 | 26.35 ± 0.03 | 38.9 ± 0.87 (≈ 129 µM) |  |  |  | 89.96 ± 0.01% |  | 1.06 |  |  | 
3 | C[C@@H]1O[C@@H](OC[C@H]2O[C@@H](Oc3c(-c4ccc(O)c(O)c4)oc4cc(O)cc(O)c4c3=O)[C@H](O)[C@@H](O)[C@@H]2O)[C@H](O)[C@H](O)[C@H]1O [Rutin, Quercetin-3-O-rutoside] | 42.62 ± 0.86 | 22.4 ± 0.1 | 33.48 ± 0.52 | 87.31 ± 0.68 | > 200 |  | 63.9 ± 0.96 (≈ 105 µM) |  | 81.30 ± 0.37% |  | 0.83 |  |  | 

More lines, main results first:

Row | FRAP IC50 [2] [µg/mL] | Protease inhibition IC50 [3] [µg/mL] | DPPH IC50 [4] [µg/mL] | ABTS IC50 [6] [µg/mL] | IC50 [7] [µg/mL] | SMILES | Hep G2 cells IC50 ([1]; MTT, 24 h treatment, mean ± SD) [µg/mL] | IC50 [1] [µg/mL] | cytotoxic effect on the Hep G2 cell line (in words) ([1]; MTT) | NO scavenging ability percentage [5] | NO scavenging ability percentage ([5]; listed as oleanolic acid) [%] | ORAC TE [8] [TE] | NO scavenging [5] [µg/mL] | ORAC TE ([8]; listed as rosmarinic acid) [TE] | NO scavenging ability percentage ([5]; listed as ursolic acid) [%]
4 | 198.86 ± 1.49 | 28.0 ± 0.2 | >2000 | >2000 | > 200 | CC1(C)CC[C@]2(C(=O)O)CC[C@]3(C)C(=CC[C@@H]4[C@@]5(C)CC[C@H](O)C(C)(C)[C@@H]5CC[C@]43C)[C@@H]2C1 [Oleanolic acid] |  | 123 ± 8.84 (≈ 270 µM) | low antiproliferative effect | 48.82 ± 0.91% | 48.82 | 0.46 |  |  | 
5 | 31.87 ± 0.67 | 17.0 ± 0.3 | 28.39 ± 0.75 | 39.52 ± 0.72 | 171 (≈ 475 µM) | O=C(/C=C/c1ccc(O)c(O)c1)O[C@H](Cc1ccc(O)c(O)c1)C(=O)O [Rosmarinic acid] |  | 47.8 ± 5.87 (≈ 133 µM) |  | 71.44 ± 0.37% and 71.44 ± 1.04% |  | 0.60 | 71.44 ± 1.04 | 0.6 | 
6 | 298.51 ± 1.76 | 24.5 ± 0.1 | >2000 | >2000 | 184 ± 9.25 (≈ 402 µM) | C[C@H]1[C@H](C)CC[C@]2(C(=O)O)CC[C@]3(C)C(=CC[C@@H]4[C@@]5(C)CC[C@H](O)C(C)(C)[C@@H]5CC[C@]43C)[C@H]12 [Ursolic acid] |  | > 200 |  | 55.52 ± 0.43% |  | 0.31 |  |  | 55.52
